The values that follow come from ChEMBL document CHEMBL1155721, “Isolation of dolastatin 10 from the marine cyanobacterium Symploca species VP642 and total stereochemistry and biological evaluation of its analogue symplostatin 1” (J Nat Prod, 2001).

Calls of active or inactive are those of the source. The rule behind the calls is not given here.

Data set [1] concerns KB. The experiment in a line: Cytotoxicity against human KB cells. In kind it is functional, cell-based. A digest of the protocol: (§1)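 In vitro cytotoxicity was read out by the sulforhodamine B (SRB) assay, and IC50 values were derived from it.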
In data set [2] the test system is LoVo. The data set can be described thus: Cytotoxicity against human LoVo cells. In kind it is functional, cell-based. Put shortly:
as §1

Data set [3] concerns A10. The data set can be described thus: Antitumor activity against rat A10 cells assessed as total loss of cellular microtubule at 2.5 nM after 18 hrs by indirect immunofluorescence. In kind it is functional, cell-based.
The test system of data set [4] is A10. The data set can be described thus: Antitumor activity against rat A10 cells assessed as loss of cellular microtubule after 18 hrs by indirect immunofluorescence. The format is functional, cell-based. As to conditions: A10, 18 h. A digest of the protocol:
(§2)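 Rat A-10 cells were plated on glass coverslips and left to attach and grow for at least 24 h. Drug was then added for 18 h. Cells were fixed and cellular microtubules were visualised by indirect immunofluorescence.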

Data set [5] has as its system Mus musculus. The data set can be described thus: Toxicity in iv dosed mouse on 1 day. In kind it is organism-based. To be noted: in vivo, 24 h. A digest of the protocol:
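Mice received a single intravenous injection on day 1 at 1.0 or 1.4 mg/kg, and lethality was recorded.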

The test system of data set [6] is Mus musculus. The data set can be described thus: Toxicity in iv dosed mouse assessed as local tissue damage. In kind it is organism-based. As to conditions: in vivo.
Data set [7] relates to Mus musculus. The data set can be described thus: Gastro intestinal toxicity in iv dosed mouse. As to conditions: in vivo. In kind it is organism-based.
Data set [8] deals with Mus musculus. The data set can be described thus: Liver toxicity in iv dosed mouse. The format is organism-based. To be noted: in vivo.
Data set [9] relates to MC-38. The experiment in a line: Antitumor activity against drug-insensitive mouse C38 cell implanted in mouse at 3 mg/kg, iv total dosing schedule on day 3. The format is functional. Put shortly: (§3)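 Mice bearing early-stage subcutaneously implanted solid tumours; treatment given intravenously. Activity expressed as T/C and as log kill, (T − C)/(3.32·Td). T and C are the median days for treated and control tumours to reach 750-1000 mg. Td is the tumour volume doubling time.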

A short description of data set [10]: Antitumor activity against drug-insensitive mouse 16/C cell implanted in mouse at 1.25 mg/kg, iv total dosing schedule on day 1 and day 4 to 6. In kind it is functional. A digest of the protocol: as §3
Data set [11] can be described thus: Antitumor activity against adriamycin-resistant early stage mouse M17/ADR cell implanted in mouse at 2.8 mg/kg, iv total dosing schedule on day 1 and day 4,7,8. The format is functional. Put shortly: as §3
Data set [12] can be described thus: Antitumor activity against adriamycin-resistant early stage mouse M16/C/ADR cell implanted in mouse at 3.15 mg/kg, iv total dosing schedule on day 1 and day 3, 5 to 9. In kind it is functional. A digest of the protocol:
as §3

Data set [13] concerns A10. The data set can be described thus: Antitumor activity against rat A10 cells assessed as total loss of cellular microtubule at 150 nM after 18 hrs by indirect immunofluorescence. In kind it is functional, cell-based.
Data set [14] relates to A10. The data set can be described thus: Antitumor activity against rat A10 cells assessed as total loss of cellular microtubule at 0.75 nM after 18 hrs by indirect immunofluorescence. In kind it is functional, cell-based. A digest of the protocol:
as §2

In general, IC50 refers to the concentration that gives 50% inhibition. Usually EC50 stands for the concentration giving half of the maximal effect. A word on the T/C: it is the ratio of treated to control.

With `CC[C@H](C)[C@@H]([C@@H](CC(=O)N1CCC[C@H]1[C@H](OC)[C@@H](C)C(=O)N[C@@H](Cc1ccccc1)c1nccs1)OC)N(C)C(=O)[C@@H](NC(=O)[C@H](C(C)C)N(C)C)C(C)C` (stereo in doubt) [DOLASTATIN-10], the IC50 in [1] (kb) is 0.041 nM; in data set [2] (lovo), 0.066 nM.
In the case of `CC[C@H](C)[C@@H]([C@@H](CC(=O)N1CCC[C@H]1[C@H](OC)[C@@H](C)C(=O)N[C@@H](Cc1ccccc1)c1nccs1)OC)N(C)C(=O)[C@@H](NC(=O)[C@H]([C@@H](C)CC)N(C)C)C(C)C` [SYMPLOSTATIN 1], the IC50 in data set [1] (Homo sapiens, KB) was 0.15 nM; in [2] (Homo sapiens, LoVo), 0.34 nM. Moreover, in data set [3], the outcome was Active. Also, the EC50 in data set [4] came to 0.6 nM. Besides, the LD20 in data set [5] came out at 1 mg/kg. Moreover, the LD60 in data set [5] is 1.4 mg/kg. Also, the Activity entry in data set [6], in [7] and in [8] was “Toxic” each time. Besides, the T/C is listed as 0% in data set [9], 0% in data set [10], 32% in data set [11] and 36% in data set [12].
`CC[C@]1(O)C[C@@H]2CN(CCc3c([nH]c4ccccc34)[C@@](C(=O)OC)(c3cc4c(cc3OC)N(C)[C@H]3[C@@](O)(C(=O)OC)[C@H](OC(C)=O)[C@]5(CC)C=CCN6CC[C@]43[C@@H]65)C2)C1`: in [13], the result was Active.
As to `CC[C@H](C)[C@@H]([C@@H](CC(=O)N1CCC[C@H]1[C@H](OC)[C@@H](C)C(=O)N[C@@H](Cc1ccccc1)c1nccs1)OC)N(C)C(=O)[C@@H](NC(=O)[C@H](C(C)C)N(C)C)C(C)C` (stereo in doubt; 1), the outcome in [14] was Active.
For the compound `CC[C@H](C)[C@@H]([C@@H](CC(=O)N1CCC[C@H]1[C@H](OC)[C@@H](C)C(=O)N[C@@H](Cc1ccccc1)c1nccs1)OC)N(C)C(=O)[C@@H](NC(=O)[C@H](C(C)C)N(C)C)C(C)C` (stereo in doubt; 1) [DOLASTATIN-10], the IC50 came out at 0.052 nM in data set [1] (Homo sapiens, KB) and 0.076 nM in data set [2] (Homo sapiens, LoVo). Besides, the EC50 in [4] was 0.25 nM.
